Compounds with a hit are over-represented: about 2.5% of the library has one in this group of screens.
SENP8 block-1: SENP8 protease inhibitors, primary screen, biochemical, luminescence. purified SENP8, Z-RLRGG-aminoluciferin cleavage. AID 2540, 2010. actives 1.2% (n = 330,000). inhibition, % at 10 µM; in the data active = inhibition above about 50%
Target sequence (Q96LD8 whole entry, looked up): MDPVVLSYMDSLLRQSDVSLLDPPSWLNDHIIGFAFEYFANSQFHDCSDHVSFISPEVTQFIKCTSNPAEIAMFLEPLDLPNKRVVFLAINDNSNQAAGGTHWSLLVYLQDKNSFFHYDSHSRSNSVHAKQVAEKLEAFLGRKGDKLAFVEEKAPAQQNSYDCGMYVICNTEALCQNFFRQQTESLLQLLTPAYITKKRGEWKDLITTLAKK
SENP6 inh: SENP6 protease inhibitors, primary screen, biochemical, luminescence, uHTS; Sentrin-specific protease 6 (Homo sapiens), Q9GZR1; Recombinant SENP6 catalytic domain, aminoluciferin luminescence; inhibition, % at 10 µM; actives 1.8% (n = 330,000);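 active = inhibition above about 50% at the single tested dose, limit read from the data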;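 note: plate controls were DMSO wells with enzyme for no effect and DMSO wells lacking enzyme for full effect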
SENP1 FRET inh: human SENP1 catalytic domain inhibitors, primary screen, biochemical, FRET, uHTS. Sentrin-specific protease 1 (Homo sapiens), Q9P0U3. recombinant SENP1 catalytic domain, CyPet-SUMO1-YPet FRET cleavage. inhibition, % at 10 µM. actives 0.21% (n = 360,000). AID 624204, 2012;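 active = inhibition at least 30% at 10 µM, raw YFP signal under a set limit, fluorescence ratio 0.5 to 1.5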;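 note: 0% = enzyme with DMSO and 100% = no enzyme wells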
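Assay system: hSENP1 catalytic domain, recombinant. Amount: SENP1 enzyme, 20 pM final. Schedule: 50 min reaction, RT, dark. Technique: FRET, CFP and YFP emission. Control set: no-enzyme wells low, DMSO-plus-enzyme wells high control.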
SENP7 inh: SENP7 protease inhibitors, primary screen, biochemical, luminescence, uHTS | actives 1.5% (n = 330,000) | inhibition, % at 5 µM | recombinant SENP7, Z-RLRGG-aminoluciferin luminescence, 40 min;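 active = inhibition above about 50% at the single test dose, limit read from the data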;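 note: plate controls were DMSO with enzyme for no effect and no enzyme buffer wells for full effect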
Target sequence (Q9BQF6 706-1050 limits assumed): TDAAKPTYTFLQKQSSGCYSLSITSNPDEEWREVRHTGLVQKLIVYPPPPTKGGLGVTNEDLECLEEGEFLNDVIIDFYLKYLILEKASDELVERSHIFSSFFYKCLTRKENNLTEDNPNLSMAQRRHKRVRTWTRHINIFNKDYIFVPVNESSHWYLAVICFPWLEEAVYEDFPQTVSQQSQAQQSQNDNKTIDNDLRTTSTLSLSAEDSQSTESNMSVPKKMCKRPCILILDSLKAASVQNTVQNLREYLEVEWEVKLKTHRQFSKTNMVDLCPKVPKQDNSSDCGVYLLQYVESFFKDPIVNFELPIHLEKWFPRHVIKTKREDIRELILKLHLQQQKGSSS
SENP8 block-2: human SENP8 protease inhibitors, primary screen, biochemical, fluorescence, Nedd8 protein substrate, uHTS. AID 602440, 2012. inhibition, % at 20 µM. recombinant SENP8. Sentrin-specific protease 8 (Homo sapiens), Q96LD8. actives 0.64% (n = 360,000); in the data active = inhibition mostly above about 40%, no sharp cut-off; inactive = mostly below about 27%
Numbers without * were called inactive; . = not tested or not shown.

SMILES	SENP8 block-1	SENP6 inh	SENP1 FRET inh	SENP7 inh	SENP8 block-2
O=C(Nc1ccccc1)O[C@@H]1C[C@H]2CCC(=O)N3CC[C@@H](C1)[C@@H]23	55*	56*	.	60*	.
O=C(c1cccc([N+](=O)[O-])c1)c1cc2ccccc2o1	-1	21	1	5	16
COc1ccc(/C=C/C(=O)Nc2ccccc2C(=O)N2CCCC2)cc1	11	18	0	-3	-3
COc1ccc(-c2cc(C(=O)Nc3cccc(C(C)=O)c3)no2)cc1	-3	0	1	-7	14
COc1ccc(/C=C2\SC(=O)NC2=S)cc1OC	1	19	32*	8	24
COc1ccc(NC(=O)c2cc3ccccc3o2)cc1OC	-8	4	1	7	1
O=c1c2cc(O)c(O)cc2oc2cc(O)c(C3OC(CO)C(O)C(O)C3O)c(O)c12 (stereo not given)	2	-19	37*	0	18
N#C/C(=N\O)c1nc2ccccc2s1	-13	-19	-23	-8	7
COC1=CC(=O)c2c(ccc3ncnc(N)c23)C1=O	.	.	7	.	84*
Cc1ccc(CN2CCN(Cc3cnn(-c4ccc(Cl)cc4)c3)CC2CCO)o1 (stereo not given)	-11	-12	9	-2	4
CCOC(=O)C1=CCN(S(=O)(=O)c2ccc(Cl)cc2)C1c1cccc(C)c1 (stereo not given)	.	.	3	.	24
COc1ccc2c(c1)CC/C2=N\NC(=O)c1ccccc1	-13	1	-3	-13	3
O=C1C(SCCO)=C(SCCO)C(=O)c2ccccc21	89*	89*	4	56*	-73
Oc1c(N=Nc2ccccn2)ccc2ccccc12	96*	94*	14	43	21
COC(=O)C1=C(C(=O)OC)SC(=C2C(=S)C(C)(C)N(C(=O)C3CC3)c3ccccc32)S1	-5	10	5	10	42*
COc1ccc(CNC(=O)c2c(N)n(CCCN3CCOCC3)c3nc4ccccc4nc23)cc1	71*	68*	-24	44	-301
NC(=O)c1ccccc1N/C=C/C(=O)c1ccc(F)cc1	81*	97*	-69	91*	-490
COC(=O)c1ccc2c(c1)SC1=C(CCCC1=O)N2	-3	-26	43*	2	-55
C[C@H](CO)N1C[C@H](C)[C@H](CN(C)Cc2cncnc2)Oc2cc(Br)ccc2S1(=O)=O	.	.	2	.	8
CC1=NN(c2ccc([N+](=O)[O-])cc2)C(=O)C1	.	.	0	.	71*
CCN(C(=O)C(C)N1C(=O)/C(=C/c2ccco2)SC1=S)C1CCS(=O)(=O)C1 (stereo not given)	11	14	-8	1	48*
CS(=O)(=O)N(CC(=O)N1CCc2ccccc2C1)Cc1ccccc1	-4	-8	3	1	19
CC(C)CNS(=O)(=O)c1ccc(CCC(=O)Nc2ccc3c(c2)OCCO3)cc1	-6	5	2	-4	17
CC(C)Cn1[nH]c2c3c(ccc2c1=O)C(=O)c1ccccc1C3=O	7	27	2	7	43*
Cc1ccc(N2C(=O)/C(=C\c3ccco3)SC2=S)cc1	1	-4	1	13	48*
SMILES	SENP8 block-1	SENP6 inh	SENP1 FRET inh	SENP7 inh	SENP8 block-2
Cc1ccc(Cc2c(-c3ccc(F)cc3)nc3c(C)cc(Br)cn23)cc1	.	.	40*	.	-3
NC(=O)c1ncn([C@@H]2O[C@H](CNCc3cc(Cl)ccc3OCc3ccc(Cl)cc3)[C@@H](O)[C@H]2O)n1	.	.	-3	.	9
CC(=O)Nc1n[nH]c(=S)s1	.	.	0	.	1
c1ccc2c(-c3cccc4nccn34)cncc2c1	.	.	1	.	-359
O=C(NCc1ccccc1)c1ccc2c(=O)[nH]c3c(C(=O)NCC4CCCO4)sc(=S)n3c2c1 (stereo not given)	13	31	38*	-1	17
COc1cccc(C(O)c2ncc(-c3ccccc3)[nH]2)c1 (stereo not given)	.	.	-1	.	5
Cc1cc(C(F)(F)F)nc(-n2cc(-c3cccc(N)c3)nn2)n1	3	13	2	-2	-2
Cc1cccc(NC(=O)c2cnc3ccccn3c2=O)c1	67*	81*	-1	67*	-42
O=C(COC(=O)CCN=C1NS(=O)(=O)c2ccccc21)NNC(=O)c1ccc(Cl)cc1	5	-1	0	1	2
CC(C)C(=O)N1CCCC1(C)C(=O)N(C)Cc1cccc2ccccc12 (stereo not given)	.	.	1	.	11
CCCCCNC(=O)c1ccc2c(=O)[nH]c3c(C(=O)NCC4CCCO4)sc(=S)n3c2c1 (stereo not given)	28	13	52*	2	30
COc1cccc(/C=N/NC(=O)c2cnn(-c3ccccc3)c2N)c1	71*	83*	1	81*	-17
COc1ccc(/C=C/c2nc(-c3ccccc3O)n[nH]2)cc1	93*	96*	-3	95*	-58
Nc1c(-c2ccc(Cl)cc2)cnn1-c1cc(C(F)(F)F)cc(C(F)(F)F)c1	1	-9	1	1	-1
CC(=O)Nc1ccc(C(=O)OCc2ccccc2Br)cc1	-13	-8	3	5	13
COc1cccc(-c2cc(C(F)(F)F)c3c(N)c(C#N)sc3n2)c1	0	2	.	86*	.
O=C(O)c1cccc2c1-c1ccc(Cl)cc1C2=O	.	.	1	.	6
NS(=O)(=O)c1ccc(N=Nc2ccc(=O)[nH]c2O)cc1	.	.	-9	.	64*
C#Cc1cccc(NC(=O)c2ccc(Cl)cc2Cl)c1	62*	73*	0	74*	11
CC(=O)Oc1ccc(/C=C2/C(=O)N(c3ccccc3)N=C2C)cc1	4	14	2	36	45*
O=C(Nc1ccc(F)cc1)C(=O)C1C(=O)Nc2ccccc21 (stereo not given)	1	24	-1	13	25
O=[N+]([O-])c1ccc(O)c(C=Nc2ccc3nc(-c4ccccc4)[nH]c3c2)c1	37	71*	-21	64*	-362
O=C1/C(=C\c2cc(Cl)c(O)c(Cl)c2)SC(=S)N1Cc1ccccc1	.	.	-4	.	48*
O=[N+]([O-])c1ccc(O)c(/C=N/Nc2ccc(Cl)nn2)c1	27	54*	5	-7	20
COc1cccc(-c2nnc(N)o2)c1	-4	-34	0	-7	6
NC(=O)c1ccsc1NC(=O)C1CCCN1S(=O)(=O)c1ccc(Cl)cc1 (stereo not given)	-1	-7	-4	-3	11
CC1=C(C)C(=O)C(N2CCOCC2)=CC1=O	.	.	-1	.	47*
CCN1/C(=C\c2ccc3cc(C)ccc3[n+]2CC)Sc2cc(C)c(C)cc21	.	.	49	.	30

Screening data as filed in PubChem.
